Screening results: PubChem BioAssay, several laboratories
tolC growth inh = E. coli tolC mutant growth inhibition; E. coli BW25113 tolC mutant growth, OD615; growth inhibition, % at 10 µM (by protocol); actives 2.2% (n = 65,000);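 active = growth inhibition at or above a cutoff equal to the mean over every tested compound plus 3 SD, cut at about 60% in these data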;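 also: growth measured after 20 h incubation at 37 °C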
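Test system: tolC-deleted E. coli BW25113 | Medium: LB with kanamycin 50 µg/mL | Compound dosing: Single concentration, 10 µM final per compound | Schedule: 37 °C, 20 h exposure | Measured by: OD at 615 nm | Evaluation: Percent growth inhibition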
Ecoli WT expand = growth inhibitors of E. coli BW25113 wild type | actives 0.15% (n = 98,000) | OD600 absorbance | growth inhibition, % at 100 µM | AID 710;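 active = growth inhibition above about 50% at one test dose, limit read from the data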;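 also: growth measured after 20 h incubation at 37 °C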
PostGolgi yeast = growth inhibition of a yeast mutant, post-Golgi transport screen; post-Golgi transport phenotypic cell assay; inhibition, % at 10 µM; actives 0.9% (n = 98,000);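 also: yeast cells grown in 1536-well plates; yeast grown about 18 h at 30C before absorbance read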
PostGolgi ctrl = growth of the yeast control strain, post-Golgi counter-screen. actives 5% (n = 98,000). efflux-deficient yeast background strain, growth absorbance A615, 16 h. inhibition, % at 10 µM
Calb biofilm kill = kills Candida albicans biofilms. inhibition, % at 6 µM. AID 834. C. albicans biofilm + clotrimazole, Alamar Blue. actives 0.14% (n = 85,000);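 active = inhibition above 20%; inactive = inhibition below 20%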;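 also: preformed 24 hr biofilms exposed to compound for 48 hr; 0% = biofilm without compound and 100% = blank killed by clotrimazole plus chlorhexidine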
Pyk2 oligo antag = antagonists of human Pyk2 oligomerization; Q14289; Q293 cells, Pyk2 FERM NanoBiT luminescence; active compounds read low; z-score (the deposit names both 25 µM and 10 µM); actives 0.83% (n = 99,000);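 active = Z-score of -3 or lower, scaled per plate to the spread of control and sample wells; inactive = z-score above -3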;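 also: negative z-score means lost luminescence so less FERM oligomerization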
Target sequence (Q14289 whole entry, looked up): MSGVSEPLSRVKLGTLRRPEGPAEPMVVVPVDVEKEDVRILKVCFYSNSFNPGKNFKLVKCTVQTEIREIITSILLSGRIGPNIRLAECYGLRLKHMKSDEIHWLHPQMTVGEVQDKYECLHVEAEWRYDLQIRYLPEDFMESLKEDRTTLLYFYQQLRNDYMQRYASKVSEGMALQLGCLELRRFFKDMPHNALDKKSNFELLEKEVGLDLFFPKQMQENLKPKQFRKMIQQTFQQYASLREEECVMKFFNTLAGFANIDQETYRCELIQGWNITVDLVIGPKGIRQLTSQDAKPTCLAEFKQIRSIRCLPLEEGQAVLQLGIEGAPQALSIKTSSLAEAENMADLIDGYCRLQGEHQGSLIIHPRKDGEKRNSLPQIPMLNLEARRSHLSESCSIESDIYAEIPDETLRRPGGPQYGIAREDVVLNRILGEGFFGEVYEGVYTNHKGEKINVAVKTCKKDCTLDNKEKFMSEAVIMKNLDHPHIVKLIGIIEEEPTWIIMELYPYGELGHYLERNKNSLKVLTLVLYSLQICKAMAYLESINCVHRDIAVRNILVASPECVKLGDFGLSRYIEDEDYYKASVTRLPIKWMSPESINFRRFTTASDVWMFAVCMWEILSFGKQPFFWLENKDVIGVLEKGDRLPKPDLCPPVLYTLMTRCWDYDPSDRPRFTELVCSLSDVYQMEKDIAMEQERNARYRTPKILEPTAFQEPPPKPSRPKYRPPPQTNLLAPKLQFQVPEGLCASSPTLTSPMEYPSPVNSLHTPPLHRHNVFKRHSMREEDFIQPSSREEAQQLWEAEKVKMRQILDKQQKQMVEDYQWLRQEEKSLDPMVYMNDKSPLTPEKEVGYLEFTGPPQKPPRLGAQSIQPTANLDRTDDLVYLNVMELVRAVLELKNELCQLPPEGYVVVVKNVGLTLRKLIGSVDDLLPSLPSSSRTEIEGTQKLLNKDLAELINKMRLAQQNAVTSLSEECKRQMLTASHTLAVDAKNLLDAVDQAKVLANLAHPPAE
The depositor's hits bear a star. Only some compounds are listed: those with a hit (about 6.5% of all), similar ones and a draw of the others. Rule as the data show it, unless noted: active = inhibition above about 30%; inactive = the rest.

Cc1nn(Cc2ccc(Cl)cc2)c(C)c1NC(=O)C(c1ccccc1)c1ccccc1 was read as Pyk2 oligo antag 0.43.
For COc1ccc(C)cc1NC(=O)CN1CCN(S(=O)(=O)c2ccc(Cl)cc2)CC1 the results were tolC growth inh -4.3, Ecoli WT expand -2.0, PostGolgi yeast 15.7, PostGolgi ctrl 49.8*, Calb biofilm kill 0.5 and Pyk2 oligo antag -0.3.
Screening O=C(O)c1ccccc1C(=O)Nc1nccs1 returned Ecoli WT expand -4.0, PostGolgi yeast -18.3, PostGolgi ctrl 30.2* and Pyk2 oligo antag 1.6.
For Cc1ccccc1OCCn1cnc2c(N)ncnc21 the results were Calb biofilm kill 5.7 and Pyk2 oligo antag 3.75.
For COCC(C)NCc1ccccc1C (stereo not drawn) the results were tolC growth inh -18.9, Ecoli WT expand 3.0, PostGolgi yeast 9.6, PostGolgi ctrl 9.6, Calb biofilm kill 5.8 and Pyk2 oligo antag 0.59.
`Cn1cccc1/C=N/n1c(-c2ccc(Cl)cc2)n[nH]c1=S` gave Ecoli WT expand -10.0, PostGolgi yeast -9.1, PostGolgi ctrl 19.2 and Pyk2 oligo antag -1.02.
O=C(CCc1ccc(S(=O)(=O)N2CCOCC2)cc1)Nc1cc(Cl)ccc1N1CCOCC1 was read as tolC growth inh 2.3, Ecoli WT expand 0.0, PostGolgi yeast 0.6, PostGolgi ctrl 33.9* and Pyk2 oligo antag 2.13.
C#CCSc1nnc(-c2cccc3ccccc23)o1 was read as tolC growth inh 97.3*, Calb biofilm kill 2.6 and Pyk2 oligo antag 0.13.
Screening O=C(C1COc2ccccc2O1)N1CCN(Cc2ccc3c(c2)OCO3)CC1 (stereo not drawn) returned tolC growth inh 8.2, Ecoli WT expand 8.0, PostGolgi yeast 65.1*, PostGolgi ctrl 27.7, Calb biofilm kill 6.2 and Pyk2 oligo antag 0.86.
Screening COc1cccc(-c2nnc(NC(=O)c3ccc(S(=O)(=O)N4CC(C)OC(C)C4)cc3)o2)c1 (stereo not drawn) returned tolC growth inh 98.5*, Ecoli WT expand 0.0, PostGolgi yeast -3.5, PostGolgi ctrl -1.7 and Pyk2 oligo antag -4.13*.
Screening O=C(/C=C/c1cccs1)NC(=S)NNC(=O)Cc1cccs1 returned Calb biofilm kill -1.2 and Pyk2 oligo antag -0.09.
O=C(NCc1ccccc1)c1sc(=S)n2c1[nH]c(=O)c1ccccc12 was read as Ecoli WT expand 4.0, PostGolgi yeast 3.7, PostGolgi ctrl 46.6*, Calb biofilm kill 7.7 and Pyk2 oligo antag -0.74.
For Cc1ccccc1C(=O)NNC(=S)NC(=O)COc1ccccc1 the results were Ecoli WT expand 32.0, PostGolgi yeast 19.1, PostGolgi ctrl 24.6 and Pyk2 oligo antag 1.85.
`COC(=O)c1ccc2c(c1)NC(=O)C(N1CCOCC1)S2` (stereo not drawn) gave tolC growth inh -18.6, Ecoli WT expand -10.0, PostGolgi yeast -1.4, PostGolgi ctrl 13.7 and Pyk2 oligo antag 0.33.
Screening C1CCC2(CC1)OCC1(CO2)COC2(CCCCC2)OC1 returned tolC growth inh -5.2, Ecoli WT expand -2.0, PostGolgi yeast -22.0, PostGolgi ctrl 12.9, Calb biofilm kill 9.4 and Pyk2 oligo antag -0.34.
Screening CCCCc1cc(O)c(CCCC)c(O)c1 returned tolC growth inh 63.2*, Ecoli WT expand 42.0, PostGolgi yeast -4.5, PostGolgi ctrl 42.2*, Calb biofilm kill 5.1 and Pyk2 oligo antag -3.67*.
CCO/N=C(/c1nonc1N)N1CCN(c2ccc([N+](=O)[O-])cc2)CC1 was read as Ecoli WT expand -8.0, PostGolgi yeast 15.5, PostGolgi ctrl 3.6 and Pyk2 oligo antag -0.07.
Screening CCc1cc(C(c2cccc(OC)c2)N2CCOCC2)c(NC(=O)c2ccccc2)s1 (stereo not drawn) returned Ecoli WT expand -10.0, PostGolgi yeast 9.2, PostGolgi ctrl 18.2 and Pyk2 oligo antag -1.55.
`O=C1/C(=C/c2ccc([N+](=O)[O-])cc2)C=C(c2ccccc2)N1c1ccc(O)cc1` gave Ecoli WT expand -10.0, PostGolgi yeast 92.3*, PostGolgi ctrl 73.6*, Calb biofilm kill 4.7 and Pyk2 oligo antag -1.18.
Screening CN(C)c1ccc(O)c2c1CC1CC3[C@@H](N(C)C)C(=O)C(C(N)=O)=C(O)[C@]3(O)C(=O)C1=C2O (stereo partly drawn) returned tolC growth inh 5.4 and Calb biofilm kill 25.3*.
For O=S(Cc1cc(Oc2ccccc2)nc(-c2ccccc2)n1)c1ccccc1 (stereo not drawn) the results were Ecoli WT expand -19.0, PostGolgi yeast 4.5, PostGolgi ctrl 35.2* and Pyk2 oligo antag -2.12.
For CCCCOc1ccc(S(=O)(=O)Nc2cccnc2)cc1 the results were tolC growth inh 13.1, Ecoli WT expand -13.0, PostGolgi yeast 31.9*, PostGolgi ctrl 13.7 and Pyk2 oligo antag -0.85.
Screening CCCC(c1nnnn1Cc1cccs1)N1CCN(c2nc3ccccc3s2)CC1 (stereo not drawn) returned tolC growth inh 28.9, Ecoli WT expand -16.0, PostGolgi yeast 47.1*, PostGolgi ctrl 18.5, Calb biofilm kill 5.2 and Pyk2 oligo antag -3.49*.
`CC(=O)Nc1ccc(-c2csc(NCc3ccco3)n2)cc1` gave Calb biofilm kill 10.8 and Pyk2 oligo antag 0.13.
Screening COc1ccc(S(=O)(=O)Nc2cc3c4c(oc3c3ccccc23)CCCC4=O)cc1 returned Ecoli WT expand -2.0, PostGolgi yeast 2.4, PostGolgi ctrl 45.4* and Pyk2 oligo antag -1.48.
COc1ccc(/C=C(\C#N)C(=O)Nc2cc(S(=O)(=O)N3CCCCC3)ccc2N2CCCCC2)cc1 was read as Pyk2 oligo antag -0.68.
For CC1CCN(c2cc(C#N)c(C#N)cc2[N+](=O)[O-])CC1 the results were Ecoli WT expand -7.0, PostGolgi yeast -0.3, PostGolgi ctrl 76.4* and Pyk2 oligo antag -0.37.
O=C(CSc1nc2ccccc2[nH]1)N1CCN(S(=O)(=O)c2ccc(Cl)cc2)CC1 was read as Ecoli WT expand 4.0, PostGolgi yeast -6.2, PostGolgi ctrl -3.0, Calb biofilm kill 1.1 and Pyk2 oligo antag 0.13.
Screening COc1ccccc1N1CCN(C(=O)c2ccc(C(C)(C)C)cc2)CC1 returned tolC growth inh 48.9, Ecoli WT expand -4.0, PostGolgi yeast -2.0, PostGolgi ctrl 35.7*, Calb biofilm kill 4.5 and Pyk2 oligo antag -1.85.
`Cc1ccc(-c2nc3ccccc3s2)cc1S(=O)(=O)N1CCCC1` gave Ecoli WT expand 2.0, PostGolgi yeast 28.4, PostGolgi ctrl 30.8*, Calb biofilm kill 0.1 and Pyk2 oligo antag -2.72.
`COc1ccc(S(=O)(=O)N2CC(C)N(S(=O)(=O)c3ccc(OC)cc3)CC2C)cc1` (stereo not drawn) gave tolC growth inh 0.3 and Calb biofilm kill -0.6.
COC(=O)c1nn(-c2ccc3c(c2)OCO3)cc1O was read as Ecoli WT expand 8.0, PostGolgi yeast 3.7, PostGolgi ctrl 37.3*, Calb biofilm kill 5.6 and Pyk2 oligo antag -0.32.
